What all share (format): functional
Assay [1] can be described thus: Antioxidant activity against ABTS radical assessed as Trolox equivalent.
Assay [2] in a line: Antioxidant activity assessed as protection against Fenton oxidation-induced thymidine degradation in 11.4 mM phosphate buffer at 100 uM by competitive immuno-enzymatic assay.
For assay [3], the system named is Radical scavenging activity. As to the kind of experiment: Antioxidant activity assessed as DPPH free radical scavenging activity by measuring [DPPH]/antioxidant EC50 ratio measured every 5 mins for 1 hr. Summed up: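 DPPH (200 µM ethanol stock, 100 µM final) mixed 1:1 with compound in ethanol, 10 concentrations (0–1 10^-3 M), duplicate. Read at 515 nm every 5 min for 1 h; % remaining DPPH at steady state plotted against antioxidant/DPPH molar ratio to give EC50. Reported as antiradical power; no value if steady state not reached within 1 h.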
In general terms: Loss of DPPH colour is used to gauge radical scavenging.

A short description of assay [4]: Antioxidant activity assessed as protection against 340 Gy gamma-radiation-induced thymidine degradation in 12.5 mM phosphate buffer at 50 uM by competitive immuno-enzymatic assay. Summed up: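 Thymidine at 15 µM with compound at 50 µM, 12.5 mM phosphate buffer, given 340 Gy from a 137Cs source. Remaining intact thymidine measured by competitive immunoassay with anti-thymidine monoclonal antibody; duplicate, averaged.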

Assay [5] in a line: Antioxidant activity assessed as protection against UV/H2O2-induced thymidine degradation in 12.5 mM phosphate buffer at 100 uM by competitive immuno-enzymatic assay. The essentials:
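Thymidine at 70 µM with compound at 100 µM and H2O2 at 5 mM in 12.5 mM phosphate buffer, irradiated at 254 nm, 1.75 J cm-2. Intact thymidine quantified by competitive anti-thymidine monoclonal antibody immunoassay; duplicate, averaged.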

Assay [6] in a line: Antioxidant activity assessed as beta-carotene bleaching activity at 116 uM after 4 hrs by spectrophotometry relative to contro. The essentials: (§1)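 Emulsion of β-carotene, linoleic acid and Tween 40 in oxygen-saturated water added to compound in ethanol (24 or 116 µM). Incubated at 50 °C, absorbance at 470 nm read at zero and followed over 4 h. % protection = [1 − (A0 − At)/(Ac0 − Act)] × 100 versus no-compound control; triplicate, averaged.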

The nature of assay [7]: Antioxidant activity assessed as beta-carotene bleaching activity at 24 uM after 4 hrs by spectrophotometry relative to control. The essentials: as §1

The source made the active and inactive calls. The rule behind the calls is not given here.

On to `COC(=O)/C=C1\OC(=O)C(c2ccccc2)=C1O`, for which the Activity is 46.2 mM in assay [1], 45.8% in assay [2], 69.4% in assay [4] and 37.7% in assay [5]. The Ratio in assay [3] is 3.22.

Consider `COC(=O)/C(=C1/OC(=O)C(c2ccc(OC)cc2)=C1O)c1cccc(C(F)(F)F)c1`, for which the Activity in assay [1] is 2.75 mM; in assay [2], 33.9%; in assay [4], 46.3%; in assay [5], 35.8%. The Ratio in assay [3] came to 4.08.

As to `COC(=O)/C=C1\OC(=O)C(c2ccc(Br)cc2)=C1O`, the Activity in assay [1] amounted to 17.7 mM; in assay [2] it was 27.1%; in assay [4], 51.7%; in assay [5], 41.2%. For the same molecule, in assay [3], the Ratio came out at 1.17.

As for `COC(=O)/C(=C1/OC(=O)C(c2ccc(OC)cc2)=C1O)c1ccccc1`, the Activity in assay [1] was 1.67 mM; in assay [2] it was 58%; in assay [4] it was 46.4%; in assay [5], 42.9%. In addition, the Ratio in assay [3] is 3.2.

On to `COC(=O)[C@H](O)[C@H]1OC(=O)C(c2ccc(Br)cc2)=C1O`, for which the Activity in assay [1] is 4.91 mM; in assay [2], 37.6%; in assay [4], 60.2%; in assay [5] it was 37.3%. Moreover, the Ratio in assay [3] was 2.81.

In the case of `COC(=O)/C=C1\OC(=O)C(c2ccc(F)cc2)=C1O`, the Activity amounted to 28.3% in assay [2], 52.9% in assay [4] and 69.3% in assay [5]. In assay [3], the Ratio worked out at 1.97.

Turning to `COC(=O)[C@H](O)[C@H]1OC(=O)C(c2ccccc2)=C1O`, the Activity was over 44% in assay [6]; 1.94 mM in assay [1]; 31% in assay [2]; 62% in assay [4]; 33.2% in assay [5]. In assay [3], the Ratio stood at 3.57.

Turning to `COC(=O)/C=C1\OC(=O)C(C(=O)OCc2ccccc2)=C1O`, the Activity stood at 18.5 mM in assay [1], 0.3% in assay [2], 23.1% in assay [4] and 13.9% in assay [5]. In addition, in assay [3], the Ratio amounted to 0.93.

Regarding `COC(=O)/C=C1\OC(=O)C(c2ccc(OC)cc2)=C1O`, the Activity is over 44% in assay [6]; 1.31 mM in assay [1]; 32% in assay [2]; 73.8% in assay [4]; 30.7% in assay [5]. In assay [3], the Ratio amounted to 3.6.

For `COC(=O)[C@H](O)[C@H]1OC(=O)C(c2ccc(OCc3ccccc3)cc2)=C1O`, the Activity in assay [1] worked out at 2.16 mM; in assay [2], 21.1%; in assay [4] it was 37.4%; in assay [5] it was 51%. Further, the Ratio in assay [3] came out at 3.12.

`COC(=O)[C@H](O)[C@H]1OC(=O)C(c2cccs2)=C1O`: the Activity was 0% in assay [2], 40.3% in assay [4] and 16.1% in assay [5]. The Ratio in assay [3] was 2.25.

Consider `COC(=O)/C(=C1/OC(=O)C(c2ccc(OC)cc2)=C1O)c1ccc(Cl)cc1`, for which the Activity in assay [1] was found to be 3.97 mM; in assay [2], 41.7%; in assay [4], 22.6%; in assay [5] it was 45%. Moreover, the Ratio in assay [3] was 3.37.

Consider `O=C1O[C@H]([C@@H](O)CO)C(O)=C1O`, for which the outcome in assay [6] and in assay [7] was inactive. Also, the Activity in assay [1] came out at 0.64 mM. In addition, the Ratio in assay [3] came to 4.56.

For the molecule `COC(=O)/C(=C1/OC(=O)C(c2ccc(OC)cc2)=C1O)c1ccsc1`, the Activity in assay [1] was 2.69 mM; in assay [2] it was 45.2%; in assay [4] it was 76%; in assay [5], 34.8%. Also, the Ratio in assay [3] is 2.97.

For `COC(=O)/C(=C1/OC(=O)C(c2ccc(OC)cc2)=C1O)c1ccccc1C(F)(F)F`, the outcome in assay [6] was Active. In addition, the Activity amounted to 12.1 mM in assay [1], 14.8% in assay [2], 17.6% in assay [4] and 46.1% in assay [5].

Take `Cc1c(C)c2c(c(C)c1O)CCC(C)(C(=O)O)O2` (stereo not given): the values for the Activity in assay [2], in assay [4] and in assay [5] were 11.7%, 5.2% and 4.4%, respectively.

`COC(=O)/C(=C1/OC(=O)C(c2ccc(OC)cc2)=C1O)c1cccc(O)c1`: the Activity in assay [1] came out at 1.56 mM; in assay [2], 91.6%; in assay [4], 34.2%; in assay [5], 50%. Further, the Ratio in assay [3] was found to be 3.68.

Take `COC(=O)[C@H](O)[C@H]1OC(=O)C(c2ccc([N+](=O)[O-])cc2)=C1O`: the Activity was 24.6 mM in assay [1], 70.7% in assay [2], 60.9% in assay [4] and 33.4% in assay [5].

As to `COC(=O)/C(=C1/OC(=O)C(c2ccc(OC)cc2)=C1O)c1ccco1`, the Activity in assay [1] worked out at 1.16 mM; in assay [2] it was 0%; in assay [4], 62%; in assay [5], 28.7%. The Ratio in assay [3] was 3.42.

Turning to `COC(=O)[C@H](O)[C@H]1OC(=O)C(c2ccc(O)cc2)=C1O`, the Activity in assay [1] is 0.6 mM; in assay [2], 93.4%; in assay [4], 63.7%; in assay [5], 29.4%. Besides, the Ratio in assay [3] is 3.

Take `COC(=O)/C(=C1/OC(=O)C(c2ccc(OC)cc2)=C1O)c1ccc(C(C)=O)cc1`: the result in assay [6] and in assay [7] was Active. Besides, the Activity in assay [1] turned out to be 6.18 mM; in assay [2], 41.1%; in assay [4], 34.3%; in assay [5], 41.1%. The Ratio in assay [3] turned out to be 3.27.

As for `COC(=O)[C@H](O)[C@H]1OC(=O)C(c2ccc(OC)cc2)=C1O`, the Activity worked out at 1.55 mM in assay [1], 25.8% in assay [2], 87.4% in assay [4] and 24.9% in assay [5]. Besides, the Ratio in assay [3] was 3.44.

As to `COC(=O)/C=C1\OC(=O)C(c2ccc([N+](=O)[O-])cc2)=C1O`, the Activity was found to be 18.7 mM in assay [1], 40.7% in assay [2], 58.5% in assay [4] and 31.5% in assay [5].

With `COC(=O)[C@H](O)[C@H]1OC(=O)C(C(C)=O)=C1O`, the Activity turned out to be 82.7 mM in assay [1], 0% in assay [2], 5.6% in assay [4] and 7.4% in assay [5].

Consider `COC(=O)/C=C1\OC(=O)C(c2cccs2)=C1O`, for which the Activity was 0% in assay [2], 51.4% in assay [4] and 23.6% in assay [5].

Consider `COC(=O)/C(=C1/OC(=O)C(c2ccc(OC)cc2)=C1O)c1ccoc1`, for which the Activity in assay [1] turned out to be 1.06 mM; in assay [2], 13.8%; in assay [4], 77%; in assay [5], 36%. The Ratio in assay [3] was found to be 3.35.

On to `COC(=O)[C@H](O)[C@H]1OC(=O)C(c2ccc(C)cc2)=C1O`, for which the Activity came out at 1.54 mM in assay [1], 7% in assay [2], 42.7% in assay [4] and 43.8% in assay [5]. In assay [3], the Ratio stood at 3.27.

Consider `COC(=O)[C@H](O)[C@H]1OC(=O)C(C(=O)OCc2ccccc2)=C1O`, for which the Activity worked out at 43.3 mM in assay [1], 2.6% in assay [2], 47.9% in assay [4] and 16.8% in assay [5].

Regarding `COC(=O)[C@H](O)[C@H]1OC(=O)C(c2ccc(F)cc2)=C1O`, the Activity turned out to be 2.94 mM in assay [1], 55.2% in assay [2], 39% in assay [4] and 55.3% in assay [5]. The Ratio in assay [3] stood at 4.2.

As to `COC(=O)/C=C1\OC(=O)C(c2ccc(C)cc2)=C1O`, the Activity in assay [1] amounted to 6.51 mM; in assay [2], 14.1%; in assay [4], 30%; in assay [5], 52.7%. Moreover, the Ratio in assay [3] is 2.56.

`COC(=O)/C=C1\OC(=O)C(c2ccc(O)cc2)=C1O`: the Activity is 0.48 mM in assay [1], 82.7% in assay [2], 57.2% in assay [4] and 32.6% in assay [5]. In addition, the Ratio in assay [3] amounted to 2.85.

`O=C(O)c1cc(O)c(O)c(O)c1`: the Activity in assay [1] worked out at 1.36 mM. For the same molecule, the Ratio in assay [3] turned out to be 11.7.

Source of the values: ChEMBL document CHEMBL1275383, “Synthesis and antioxidant properties of pulvinic acids analogues” (Bioorg Med Chem, 2010).
